Bioassay records (PubChem)
In the library only some 1.7% were active in any assay of this set; here they are far more common.
C2C12 statin – suppressors of statin myotoxicity in C2C12 myotubes, primary screen, cell-based, single point, plate reader. AID 602340, 2012. 0.78% of 330,000 active. C2C12 myotubes + simvastatin, ATP luminescence, 48 h; scaled: DMSO 0, geranylgeraniol control 100. rescue of ATP level, % at 7.49 µM;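 active = mean ATP rescue above about 67%, or every replicate alone reaching that limit, limit read from the data, passing the limit was not always enough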;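 also: myotubes were challenged with 10 µM simvastatin during compound exposure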
SR-BI uptake up – activators of SR-BI mediated DiI-HDL uptake, primary screen, ldlA[mSR-BI] CHO cells, DiI fluorescence. 3 h; 100 = double the neutral-control signal. activation, % at 12.5 µM. 0.096% of 320,000 active;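 active = mean replicate activation of at least 60% and every replicate at or above 60%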;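 also: 0% = median plate neutral-control signal and 100% = twice that signal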
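Assay system: LDL receptor-deficient CHO ldlA cells overexpressing murine SR-BI / Medium: BSA-supplemented, HEPES-buffered Ham's F12, pH 7.4 / Probe or stimulus: DiI-labelled HDL at 10 µg/mL final / Timing: compound with DiI-HDL co-incubation, 3 h at 37 °C / Technique: bottom-read cell fluorescence after medium removal, ex 550/em 595 nm / Measure: HDL uptake via cellular fluorescence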
SR-BI HDL uptake – inhibitors of SR-BI mediated HDL lipid uptake, primary screen, ldlA[mSR-BI] cells, fluorescence, single point; Scavenger receptor class B member 1 (Mus musculus), Q61009; ldlA[mSR-BI] CHO cells, DiI-HDL uptake fluorescence, 3 h; inhibition, % at 12.5 µM; 0.96% of 320,000 active; AID 488896, 2010;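 active = mean replicate inhibition of at least 70% and a set share of replicates each scoring 70 or more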;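 also: 0% = median of neutral control wells and 100% = median of positive control wells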
Target sequence (Q61009 whole entry, looked up): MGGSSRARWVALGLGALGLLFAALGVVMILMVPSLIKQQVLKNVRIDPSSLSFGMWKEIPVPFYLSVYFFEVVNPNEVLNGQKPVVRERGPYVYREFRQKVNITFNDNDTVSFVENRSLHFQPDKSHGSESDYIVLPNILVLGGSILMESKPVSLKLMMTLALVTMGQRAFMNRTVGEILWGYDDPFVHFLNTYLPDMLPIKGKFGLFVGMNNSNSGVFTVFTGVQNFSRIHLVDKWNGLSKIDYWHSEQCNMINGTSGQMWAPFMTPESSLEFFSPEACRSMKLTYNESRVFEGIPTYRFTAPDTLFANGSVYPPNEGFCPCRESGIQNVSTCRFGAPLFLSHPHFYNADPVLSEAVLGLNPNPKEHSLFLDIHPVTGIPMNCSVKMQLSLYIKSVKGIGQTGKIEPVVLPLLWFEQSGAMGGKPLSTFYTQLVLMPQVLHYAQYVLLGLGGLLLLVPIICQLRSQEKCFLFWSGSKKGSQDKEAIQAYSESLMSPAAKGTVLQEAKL
Vif imaging – HIV Vif self-association inhibitors, primary screen, imaging, HEK293T, single point; HEK293T cells, Vif self-association by quenched fluorescence, 24 h; inhibition, % at 7.49 µM; 0.35% of 340,000 active; in the data active = inhibition above about 50%, passing the limit was not always enough
* = called active by the depositor; . = no result given.

SMILES | C2C12 statin | SR-BI uptake up | SR-BI HDL uptake | Vif imaging
CNC(=O)COC(=O)c1cccnc1SC | -6 | 18 | -18 | .
Cc1ccnc(NC(=O)CCCOc2cc(=O)n(C)c3ccccc23)c1 | -46 | -16 | 16 | 97*
C[C@H](CO)N1C[C@H](C)[C@@H](CN(C)Cc2ccc(C(F)(F)F)cc2)Oc2ccc(NS(=O)(=O)c3ccc(Cl)cc3)cc2CC1=O | 112* | . | . | .
CCc1ccccc1NC(=O)CSc1nnc(CNC(=O)c2ccco2)n1C | 5 | . | . | 15
CC=Cc1ccc2n(c1=O)C[C@@H]1[C@@H](CO)[C@H](C(=O)NCC(F)(F)F)[C@H]2N1C(=O)CC (mixture of isomers) | -2 | . | . | .
CCOc1ccc(OC(=O)C(CCS(C)(=O)=O)N2C(=O)c3ccccc3C2=O)cc1 (configuration not stated) | -2 | 47 | -47 | 5
O=C(c1cc2cc(Cl)cc(Cl)c2oc1=O)N1CCOCC1 | 115* | . | . | 2
CC1(C)CNC(=O)c2sc(NC(=O)CN3CCOCC3)nc2C1 | 108* | 3 | -3 | 8
COc1ccc2[nH]c(=O)cc(C(=O)O)c2c1 | . | -12 | 12 | -2
O=C(CSC1=Nc2ccccc2C2CC=NN12)NCc1ccco1 (configuration not stated) | 98* | -50 | 50 | 0
CCOC(=O)c1cc(-c2cccs2)nc2c1c(C)nn2-c1ccccn1 | 9 | -30 | 30 | 1
COc1ccc(S(=O)(=O)Nc2ccc3c(c2)CC(=O)N([C@@H](C)CO)C[C@H](C)[C@@H](CN(C)Cc2ccc(Cl)c(Cl)c2)O3)cc1 | 122* | . | . | .
O=c1[nH]c2ccc(NC(=S)Nc3ccc(Cl)cc3Cl)cc2[nH]1 | 139* | -14 | 14 | 13
COc1cc2c(cc1OC)C(c1ccccc1)N(C(=O)CCl)CC2 (configuration not stated) | 168* | 21 | -21 | .
C/C=C/c1ccc2c(c1)O[C@@H](CN(C)C(=O)c1cnccn1)[C@@H](C)CN([C@H](C)CO)S2(=O)=O | 7 | . | . | .
C[C@@H]1CN([C@@H](C)CO)C(=O)c2cc(N(C)C)ccc2O[C@@H](C)CCCCO[C@@H]1CN(C)Cc1ccncc1 | 21 | . | . | .
O=C(Nc1cc(F)ccc1F)N1C[C@H]2[C@@H](c3ccccc31)[C@@H](CO)N2Cc1ccncc1 | -6 | . | . | .
C[C@@H]1CN([C@@H](C)CO)C(=O)c2cc(C3=CCCCC3)cnc2O[C@H]1CN(C)C(=O)CN1CCOCC1 | -4 | . | . | .
CCC1(CC)NC(=O)N(CC(=O)Nc2ccc(OCc3ccccc3)cc2)C1=O | 6 | -19 | 19 | 55*
COc1ccccc1OCC(=O)Nc1ccc(S(=O)(=O)N2CCCC2)cc1 | 13 | . | . | 76*
CCOc1ccc(C(=O)Nc2cccc(C(=O)O)c2)cc1Cl | . | 6 | -6 | -3
COc1ccccc1NC(=O)c1cc(-c2cc(OC)c(OC)c(OC)c2)nc2ccccc12 | -41 | -55 | 55 | 4
COc1cc(/C=N/Nc2nc(Nc3ccccc3)nc(N3CCOCC3)n2)ccc1OC(=O)c1ccco1 | . | -73 | 73* | 0
C[C@@H]1CN([C@@H](C)CO)C(=O)Cc2cc(NS(=O)(=O)c3ccccc3)ccc2O[C@H]1CN(C)C | 0 | . | . | .
Cc1cc(C(=O)COC(=O)CN=C2NS(=O)(=O)c3ccccc32)c(C)n1CCc1ccc(Cl)cc1 | 112* | -39 | 39 | 5
SMILES | C2C12 statin | SR-BI uptake up | SR-BI HDL uptake | Vif imaging
O=C(Nc1ccc(N2CCCC2)cc1)c1ccc2ccccc2c1 | -14 | -88 | 88* | 11
COc1cc(OC)cc(-c2c(-c3ccc(F)cc3)c3cc(-c4ccc(OC)nc4)ccc3n2C)c1 | -5 | -28 | 28 | 7
O=C1C=CC(=O)N1c1ccccc1N1C(=O)C=CC1=O | -139 | 11 | -11 | 157*
C[C@@H]1CCCCO[C@@H](CN(C)C(=O)Nc2ccc3c(c2)OCO3)[C@@H](C)CN([C@H](C)CO)C(=O)c2cc(NS(=O)(=O)c3cccs3)ccc2O1 | -17 | . | . | .
Cc1noc(C)c1NC(=O)N(C)C[C@@H]1Oc2c(NC(=O)c3cnccn3)cccc2C(=O)N([C@H](C)CO)C[C@@H]1C | 32 | . | . | .
COCC(=O)Nc1ccc2c(c1)[C@@H]1C[C@H](CC(=O)NCc3ccc4c(c3)OCO4)O[C@@H](CO)[C@@H]1O2 | 5 | . | . | .
